Data taken from ChEMBL document CHEMBL1158423, “Antibacterial activity of berberine-NorA pump inhibitor hybrids with a methylene ether linking group” (2009).
The source made the active and inactive calls. The rule behind the calls is not given here.

Assays:
Staphylococcus aureus [1] = test: Antibacterial activity against Staphylococcus aureus K1758 NorA efflux pump-deficient mutant after 18 hrs by twofold serial dilution method; type: functional; conditions: K1758, 18 h
How it was run: (§1)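 Broth microdilution with serial 2-fold dilutions of compound, cells inoculated at 10^5 per mL, in triplicate. MIC is the lowest concentration giving complete growth inhibition over 18 h at 37 °C. Growth is read as absorbance at 600 nm.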

Staphylococcus aureus [2] = test: Antibacterial activity against wild type Staphylococcus aureus 8325-4 after 18 hrs by twofold serial dilution method; type: functional; conditions: 8325-4, 18 h
How it was run: (§2)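 Broth microdilution: cells at 10^5 mL−1 in broth, serial 2-fold dilutions of compound, triplicate determinations; 18 h at 37 °C; growth followed by absorbance at 600 nm. MIC taken as the lowest concentration giving complete growth inhibition.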

Staphylococcus aureus [3] = test: Antibacterial activity against Staphylococcus aureus K2378 overexpressing NorA efflux pump after 18 hrs by twofold serial dilution method; type: functional; conditions: K2378, 18 h; how it was run: as §1
Escherichia coli [4] = test: Antibacterial activity against Escherichia coli BW-25116 TolC-deficient mutant after 18 hrs by twofold serial dilution method; type: functional; conditions: BW25116, 18 h; how it was run: as §1
Escherichia coli [5] = test: Antibacterial activity against Escherichia coli ECM116 mar1642 overexpressing […] pump after 18 hrs by twofold serial dilution method; type: functional; conditions: ECM116, 18 h; how it was run: as §1
Escherichia coli [6] = test: Antibacterial activity against Escherichia coli K-12 after 18 hrs by twofold serial dilution method; type: functional; conditions: K-12, 18 h; how it was run: as §2
Escherichia coli [7] = test: Antibacterial activity against Escherichia coli ECM1642 after 18 hrs by twofold serial dilution method; type: functional; conditions: ECM1642, 18 h; how it was run: as §2
Staphylococcus aureus [8] = test: Antibacterial activity against Staphylococcus aureus K1758 NorA efflux pump-deficient mutant after 18 hrs by twofold serial dilution method relative to berberine; type: functional
Staphylococcus aureus [9] = test: Antibacterial activity against wild type Staphylococcus aureus 8325-4 after 18 hrs by twofold serial dilution method relative to berberine; type: functional
How it was run: (§3)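 Broth microdilution with an inoculum of 10^5 cells/mL and serial 2-fold compound dilutions, run in triplicate. Plates were incubated 18 h at 37 °C and growth was read as absorbance at 600 nm. MIC was the lowest concentration giving complete growth inhibition.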

Staphylococcus aureus [10] = test: Antibacterial activity against Staphylococcus aureus K2378 overexpressing NorA efflux pump after 18 hrs by twofold serial dilution method relative to berberine; type: functional
Escherichia coli [11] = test: Antibacterial activity against Escherichia coli BW-25116 TolC-deficient mutant after 18 hrs by twofold serial dilution method relative to berberine; type: functional, BW25116; how it was run: as §3
Escherichia coli [12] = test: Antibacterial activity against Escherichia coli ECM116 mar1642 overexpressing […] pump after 18 hrs by twofold serial dilution method relative to berberine; type: functional; how it was run: as §3
Nucleic Acid [13] = test: Binding affinity to D1 duplex DNA by electrospray ionization mass spectrometry; type: nucleic-acid assay
How it was run: (§4)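 Duplex D1, D2 or forked F10 was annealed from complementary strands in 0.1 M ammonium acetate. ESI-MS used a 100 V cone voltage; thirty acquisitions were combined, baseline-subtracted and smoothed.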

Nucleic Acid [14] = test: Binding affinity to D2 duplex DNA by electrospray ionization mass spectrometry; type: nucleic-acid assay; how it was run: as §4
Nucleic Acid [15] = test: Binding affinity to F10 duplex DNA by electrospray ionization mass spectrometry; type: nucleic-acid assay; how it was run: as §4
Nucleic Acid [16] = test: Binding affinity to quadruplex Q1 DNA by electrospray ionization mass spectrometry; type: nucleic-acid assay
Nucleic Acid [17] = test: Binding affinity to quadruplex Q3 DNA by electrospray ionization mass spectrometry; type: nucleic-acid assay
Enterococcus faecalis [18] = test: Antibacterial activity against Enterococcus faecalis OG1RF after 18 hrs by twofold serial dilution method; type: functional; how it was run: as §2
Enterococcus faecalis [19] = test: Antibacterial activity against Enterococcus faecalis MMH594 after 18 hrs by twofold serial dilution method; type: functional; conditions: MMH594, 18 h; how it was run: as §2
Enterococcus faecalis [20] = test: Antibacterial activity against Enterococcus faecalis V583 after 18 hrs by twofold serial dilution method; type: functional; conditions: V583, 18 h; how it was run: as §2
[21] = target: T1, Quinolone resistance protein NorA (Staphylococcus aureus) (UniProt P0A0J7); test: Inhibition of NorA efflux pump in wild type Staphylococcus aureus 8325-4 assessed as increase in berberine accumulation at 3 uM
T1 sequence (whole entry): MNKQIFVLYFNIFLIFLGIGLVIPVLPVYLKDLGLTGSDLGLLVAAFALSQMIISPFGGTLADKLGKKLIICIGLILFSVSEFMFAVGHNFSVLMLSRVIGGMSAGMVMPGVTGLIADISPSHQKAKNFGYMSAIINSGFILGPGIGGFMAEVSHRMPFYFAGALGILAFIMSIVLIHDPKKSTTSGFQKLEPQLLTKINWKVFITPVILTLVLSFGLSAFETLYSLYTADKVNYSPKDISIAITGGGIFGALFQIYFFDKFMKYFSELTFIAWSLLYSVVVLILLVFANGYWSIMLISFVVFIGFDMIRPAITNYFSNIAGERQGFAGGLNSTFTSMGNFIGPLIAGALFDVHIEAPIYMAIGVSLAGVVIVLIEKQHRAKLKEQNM
How it was run: (§5)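 Cells are grown at 37 °C to OD600 1.5 and washed twice in PBS. They are energised in PBS with 10 mM dextrose (OD ~0.8) for 1 h at 37 °C with aeration, washed, then diluted to OD ~0.3 in PBS. Compounds are added at 3 μM final. Accumulation is followed by fluorescence at ex/em 355/517 nm, with cell-free background subtracted.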

[22] = target: T1, Quinolone resistance protein NorA (Staphylococcus aureus); test: Inhibition of NorA efflux pump in Staphylococcus aureus K1758 NorA efflux pump-deficient mutant assessed as increase in berberine accumulation at 3 uM; how it was run: as §5
[23] = target: T1, Quinolone resistance protein NorA (Staphylococcus aureus); test: Inhibition of NorA efflux pump in Staphylococcus aureus K2378 overexpressing NorA efflux pump overexpressing NorA efflux pump assessed as increase in berberine accumulation at 3 uM; how it was run: as §5
[24] = target: T1, Quinolone resistance protein NorA (Staphylococcus aureus); test: Inhibition of NorA efflux pump in wild type Staphylococcus aureus 8325-4 assessed as potentiation of EtBr uptake at 3 uM
How it was run: (§6)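 Cells are prepared as for the accumulation assay: grown to OD600 1.5, washed in PBS, energised 1 h at 37 °C in PBS with 10 mM dextrose, then diluted to OD ~0.3 in PBS. The inhibitor (3 μM final) is added before ethidium bromide. Uptake is read by fluorescence at ex/em 530/600 nm, with cell-free background subtracted.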

[25] = target: T1, Quinolone resistance protein NorA (Staphylococcus aureus); test: Inhibition of NorA efflux pump in Staphylococcus aureus K1758 NorA efflux pump-deficient mutant assessed as potentiation of EtBr uptake at 3 uM; how it was run: as §6
[26] = target: T1, Quinolone resistance protein NorA (Staphylococcus aureus); test: Inhibition of NorA efflux pump in Staphylococcus aureus K2378 overexpressing NorA efflux pump assessed as potentiation of EtBr uptake at 3 uM; how it was run: as §6
[27] = target: T1, Quinolone resistance protein NorA (Staphylococcus aureus); test: Inhibition of NorA efflux pump in Staphylococcus aureus K2378 overexpressing NorA efflux pump assessed as inhibition of EtBr efflux at 3 uM
How it was run: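 K2378 cells are grown at 37 °C to OD ~0.9, washed in PBS and loaded with 3 μM ethidium bromide plus 30 μg/mL reserpine for 20 min at 37 °C. After ice-cold washes, they are added at OD 0.3 to ice-cold PBS with 10 mM dextrose containing inhibitor at 3 μM final. The no-efflux control is PBS without dextrose plus reserpine. Efflux is read at ex/em 530/600 nm.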

SMILES	MIC (Staphylococcus aureus [1])	MIC (Staphylococcus aureus [2])	MIC (Staphylococcus aureus [3])	MIC (Escherichia coli [4])	MIC (Escherichia coli [5])	MIC (Escherichia coli [6])	MIC (Escherichia coli [7])	fold change (FC) (Staphylococcus aureus [8])	fold change (FC) (Staphylococcus aureus [9])	fold change (FC) (Staphylococcus aureus [10])	fold change (FC) (Escherichia coli [11])	fold change (FC) (Escherichia coli [12])	MIC (Enterococcus faecalis [18])	MIC (Enterococcus faecalis [19])	MIC (Enterococcus faecalis [20])	further results
COc1ccc2c(OCc3ccccn3)c3[n+](cc2c1OC)CCc1cc2c(cc1-3)OCO2.[Br-]	191 µM	> 191 µM	> 191 µM	191 µM	191 µM	> 191 µM	> 191 µM	<5	<2	>3	2	2	–	–	–	–
COc1ccc2c(OCc3ccc4ccccc4c3)c3[n+](cc2c1OC)CCc1cc2c(cc1-3)OCO2.[Br-]	5.5 µM	10.9 µM	21.9 µM	10.9 µM	21.9 µM	> 175 µM	> 175 µM	7	30	>30	30	15	–	–	–	Activity (Nucleic Acid [13]): 30%; Activity (Nucleic Acid [14]): 20%; Activity (Nucleic Acid [15]): 15%; Activity (Nucleic Acid [16]): 100%; Activity (Nucleic Acid [17]): 67%
COc1ccc2c(OCc3ccccc3)c3[n+](cc2c1OC)CCc1cc2c(cc1-3)OCO2.[Br-]	12 µM	24 µM	95.8 µM	12 µM	24 µM	> 192 µM	> 192 µM	3	14	7	27	14	–	–	–	–
COc1ccc2c(OCc3ccc(C#N)cc3)c3[n+](cc2c1OC)CCc1cc2c(cc1-3)OCO2.[Br-]	91.4 µM	183 µM	> 183 µM	91.4 µM	45.7 µM	> 183 µM	> 183 µM	<2	2	4	4	7	–	–	–	–
COc1ccc2c(Cc3ccccc3-c3cc4cc([N+](=O)[O-])ccc4[nH]3)c3[n+](cc2c1OC)CCc1cc2c(cc1-3)OCO2	3.1 µM	3.1 µM	3.1 µM	> 150 µM	> 150 µM	> 150 µM	> 150 µM	–	–	–	–	–	6.3 µM	6.3 µM	6.3 µM	Activity [21]: Active; Activity [22]: Active; Activity [23]: Active; Activity [24]: Active; Activity [25]: Active; Activity [26]: Active; Activity [27]: Active
COc1ccc2cc3[n+](cc2c1OC)CCc1cc2c(cc1-3)OCO2 [BERBERINE CHLORIDE]	40 µM	325 µM	> 650 µM	325 µM	325 µM	> 2600 µM	> 2600 µM	–	–	–	–	–	650 µM	> 650 µM	> 650 µM	–
